In ChEMBL document CHEMBL4138273, “Cysteine-Derived Pleurotin Congeners from the Nematode-Trapping Basidiomycete Hohenbuehelia grisea” (J Nat Prod, 2018):
In brackets after ≈: the same amount, converted by molar mass. Activity calls are given as the source filed them. No cut-off for these calls is given here.

What was measured:
[1] = system: Escherichia coli; test: microbe, parasite or virus in culture; details: DSM 498
[2] = system: Bacillus subtilis; test: Antimicrobial activity against Bacillus subtilis DSM10 after 16 to 48 hrs by serial dilution method; assay type: functional
Procedure, shortened: (§1)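 Inoculum was adjusted to 6.7 × 10^5 cells/mL. Top concentration was 67 μg/mL (20 μL of 1 mg/mL stock) or 100 μg/mL (20 μL of 1.5 mg/mL stock). Ethanol (20 μL) served as negative control.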

[3] = system: Mucor plumbeus; test: Antimicrobial activity against Mucor plumbeus MUCL 49355 after 16 to 48 hrs by serial dilution method; assay type: functional
Procedure, shortened: (§2)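 Yeasts and filamentous fungi were tested by serial dilution in 96-well plates in YMG medium. Inoculum was adjusted to 6.7 × 10^5 cells/mL. Highest tested level was 67 μg/mL (from 20 μL of 1 mg/mL stock) or 100 μg/mL (from 20 μL of 1.5 mg/mL stock). Ethanol (20 μL) was the negative control.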

[4] = system: Yamadazyma tenuis; test: Antimicrobial activity against Candida tenuis MUCL 29892 after 16 to 48 hrs by serial dilution method; assay type: functional
Procedure, shortened: as §2

[5] = system: Schizosaccharomyces pombe; test: Antimicrobial activity against Schizosaccharomyces pombe DSM 70572 after 16 to 48 hrs by serial dilution method; assay type: functional, organism-based
Procedure, shortened: as §2

[6] = system: Wickerhamomyces anomalus; test: Antimicrobial activity against Pichia anomala DSM 6766 after 16 to 48 hrs by serial dilution method; assay type: functional
Procedure, shortened: as §2

[7] = system: Candida albicans; test: Antimicrobial activity against Candida albicans DSM 1665 after 16 to 48 hrs by serial dilution method; assay type: functional
Procedure, shortened: as §2

[8] = system: Rhodotorula glutinis; test: Antimicrobial activity against Rhodotorula glutinis DSM 10134 after 16 to 48 hrs by serial dilution method; assay type: functional
Procedure, shortened: as §2

[9] = system: Mucor hiemalis; test: Antimicrobial activity against Mucor hiemalis DSM 2656 after 16 to 48 hrs by serial dilution method; assay type: functional
Procedure, shortened: as §2

[10] = system: Micrococcus luteus; test: Antimicrobial activity against Micrococcus luteus DSM 1790 after 16 to 48 hrs by serial dilution method; assay type: functional
Procedure, shortened: as §1

[11] = system: Staphylococcus aureus; test: Antimicrobial activity against Staphylococcus aureus DSM 346 after 16 to 48 hrs by serial dilution method; assay type: functional
Procedure, shortened: as §1

[12] = system: Mycolicibacterium smegmatis; test: Antimicrobial activity against Mycobacterium smegmatis DSM 44200 after 16 to 48 hrs by serial dilution method; assay type: functional
Procedure, shortened: as §1

[13] = system: L929; test: Cytotoxicity against mouse L929 cells after 5 days by MTT assay; assay type: functional, cell-based; details: L929, 120 h
Procedure, shortened: (§3)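 Mouse fibroblast L929 and HeLa-derived KB3.1 cells were seeded at 6 × 10^3 cells/well in 96-well plates. Cells were exposed to compounds for 5 days, and IC50 was determined.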

[14] = system: KB 3-1; test: Cytotoxicity against human KB3-1 cells after 5 days by MTT assay; assay type: functional, cell-based; details: KB 3-1, 120 h
Procedure, shortened: as §3

## O=C(O)c1cn(C2CC2)c2cc(N3CCNCC3)c(F)cc2c1=O [CIPROFLOXACIN]
[1]
  MIC: 3.1 µg/mL (≈ 9.36 µM)

## CC1(C)S[C@@H]2[C@H](NC(=O)Cc3ccccc3)C(=O)N2[C@H]1C(=O)O [PENICILLIN G]
[2]
  MIC: 6.3 µg/mL (≈ 18.8 µM)

## C[C@@H]1CO[C@@H]2C3=C(CC4[C@H](C(=O)O)CCC5[C@@H]1CC[C@]452)C(=O)C(SC[C@H](O)C(=O)O)=CC3=O (stereo partly specified)
[3]
  Activity: inactive
[4]
  Activity: inactive
[2]
  Activity: inactive
[5]
  Activity: inactive
[6]
  Activity: inactive
[7]
  Activity: inactive
[8]
  Activity: inactive
[9]
  Activity: inactive
[10]
  Activity: inactive
[11]
  Activity: inactive
[12]
  Activity: inactive

## NYSTATIN
[3]
  MIC: 12.5 µg/mL
[4]
  MIC: 12.5 µg/mL
[5]
  MIC: 16.7 µg/mL
[6]
  MIC: 16.7 µg/mL
[7]
  MIC: 16.7 µg/mL
[8]
  MIC: 16.7 µg/mL
[9]
  MIC: 16.7 µg/mL

## CC(=O)N[C@@H](CSC1=CC(=O)C2=C(CC3[C@H](C(=O)O)CCC4[C@@H]5CC[C@]34[C@@H]2OC[C@H]5C)C1=O)C(=O)O (stereo partly specified)
[3]
  Activity: inactive
[4]
  MIC: 100 µg/mL (≈ 193 µM)
[2]
  Activity: inactive
[5]
  Activity: inactive
[6]; Hansenula anomala
  MIC: 66.7 µg/mL (≈ 129 µM)
[7]
  Activity: inactive
[8]
  MIC: 33.3 µg/mL (≈ 64.3 µM)
[9]
  Activity: inactive
[10]
  Activity: inactive
[11]
  Activity: inactive
[12]
  Activity: inactive

## C[C@@H]1CO[C@@H]2c3c(O)cc4scnc4c3C[C@H]3[C@H](C(=O)O)CC[C@H]4[C@@H]1CC[C@@]243
[3]
  Activity: inactive
[4]
  MIC: 100 µg/mL (≈ 250 µM)
[2]
  Activity: inactive
[5]
  Activity: inactive
[6]; Hansenula anomala
  MIC: 66.7 µg/mL (≈ 167 µM)
[7]
  Activity: inactive
[8]
  MIC: 33.3 µg/mL (≈ 83.4 µM)
[9]
  Activity: inactive
[10]
  Activity: inactive
[11]
  Activity: inactive
[12]
  Activity: inactive

## C[C@@H]1CO[C@@H]2C3=C(C(=O)C=CC3=O)[C@H]3OC(=O)[C@@H]4CC[C@H]5[C@@H]1CC[C@@]25[C@@H]34 (racemic)
[3]
  MIC: 100 µg/mL (≈ 282 µM)
[4]
  MIC: 100 µg/mL (≈ 282 µM)
[2]
  MIC: 100 µg/mL (≈ 282 µM)
[5]
  Activity: inactive
[6]; Hansenula anomala
  MIC: 66.7 µg/mL (≈ 188 µM)
[7]
  Activity: inactive
[8]
  MIC: 33.3 µg/mL (≈ 94 µM)
[9]
  MIC: 16.7 µg/mL (≈ 47.1 µM)
[10]
  Activity: inactive
[11]
  MIC: 66.7 µg/mL (≈ 188 µM)
[12]
  Activity: inactive
[13]
  IC50: 2.2 µg/mL (≈ 6.21 µM)
[14]
  IC50: 2.8 µg/mL (≈ 7.9 µM)

## CN(C)[C@@H]1C(O)=C(C(N)=O)C(=O)[C@@]2(O)C(O)=C3C(=O)c4c(O)cccc4[C@@](C)(O)[C@H]3[C@H](O)[C@@H]12 [OXYTETRACYCLINE]
[10]
  MIC: 0.4 µg/mL (≈ 0.869 µM)
[11]
  MIC: 6.7 µg/mL (≈ 14.6 µM)

## C[C@@H]1CO[C@@H]2C3=C(CC4[C@H](C(=O)O)CCC5[C@@H]1CC[C@]452)C(=O)C=CC3=O (stereo partly specified)
[3]
  MIC: 100 µg/mL (≈ 281 µM)
[4]
  MIC: 25 µg/mL (≈ 70.1 µM)
[2]
  MIC: 50 µg/mL (≈ 140 µM)
[5]
  Activity: inactive
[6]; Hansenula anomala
  MIC: 66.7 µg/mL (≈ 187 µM)
[7]
  MIC: 33.3 µg/mL (≈ 93.4 µM)
[8]
  MIC: 16.7 µg/mL (≈ 46.9 µM)
[9]
  MIC: 8.3 µg/mL (≈ 23.3 µM)
[10]
  MIC: 66.7 µg/mL (≈ 187 µM)
[11]
  MIC: 33.3 µg/mL (≈ 93.4 µM)
[12]
  Activity: inactive
[13]
  IC50: 7.5 µg/mL (≈ 21 µM)
[14]
  IC50: 8.5 µg/mL (≈ 23.8 µM)

## NC[C@H]1O[C@H](O[C@H]2[C@H](O)[C@@H](O[C@H]3O[C@H](CO)[C@@H](O)[C@H](N)[C@H]3O)[C@H](N)C[C@@H]2N)[C@H](O)[C@@H](O)[C@@H]1O [KANAMYCIN]
[12]
  MIC: 0.4 µg/mL (≈ 0.826 µM)
